The values that follow come from ChEMBL document CHEMBL5108074 (J Med Chem, 2022).

Structures are written as SMILES.

The nature of data set [1]: Clearance in Sprague-Dawley rat blood at 1 mg/kg, iv measured upto 24 hrs by LC-MS analysis. Format: ADME, organism-based. To be noted: whole blood. Summed up: (§1)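 Male Sprague-Dawley rats, two per route, single dose. IV: 1 mg/kg given as 1 mL/kg of a nominal 1 mg/mL formulation in vehicle. PO: 10 mg/kg given as 5 mL/kg of a 2 mg/mL formulation. PK parameters from noncompartmental analysis. Clearance expressed relative to rat liver blood flow of 80 mL/min/kg.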

The target in data set [2] is Cytochrome P450 2C9 (Homo sapiens, UniProt P11712). The data set can be described thus: Inhibition of CYP2C9 in human liver microsomes assessed as reduction in 4 hydroxy-diclofenac metabolite formation incubated for 30 mins in presence of NADPH by LC-MS/MS analysis. Format: ADME, Microsome. Background: Liver microsomes are vesicles of endoplasmic reticulum, rich in cytochrome P450 enzymes.
Cytochrome P450 2C9, sequence (P11712 whole entry): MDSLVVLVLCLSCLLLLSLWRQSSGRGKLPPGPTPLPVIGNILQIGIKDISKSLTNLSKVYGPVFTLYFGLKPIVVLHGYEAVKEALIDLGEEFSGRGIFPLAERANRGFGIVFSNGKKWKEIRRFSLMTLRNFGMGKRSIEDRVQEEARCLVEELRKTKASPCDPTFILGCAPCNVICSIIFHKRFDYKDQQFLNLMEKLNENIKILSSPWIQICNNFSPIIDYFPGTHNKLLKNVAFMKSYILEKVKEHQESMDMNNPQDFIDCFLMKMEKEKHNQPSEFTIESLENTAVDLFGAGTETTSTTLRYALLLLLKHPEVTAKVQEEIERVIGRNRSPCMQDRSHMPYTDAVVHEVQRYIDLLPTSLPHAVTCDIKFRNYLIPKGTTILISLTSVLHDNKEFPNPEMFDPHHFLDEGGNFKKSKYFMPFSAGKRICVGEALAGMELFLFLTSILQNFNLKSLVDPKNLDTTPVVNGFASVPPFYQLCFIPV

Data set [3] deals with Voltage-gated inwardly rectifying potassium channel KCNH2 (Homo sapiens, UniProt Q12809). The data set can be described thus: Inhibition of hERG expressed in CHO cells by whole cell patch clamp assay. Format: toxicity, cell-based. Summed up:
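hERG K+ current recorded by automated whole-cell patch clamp in CHO cells stably expressing hERG. Concentrations tested up to a maximum of 33 μM.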
(In general: hERG is a cardiac potassium channel; its block is linked to QT prolongation.)

Data set [4] deals with T1, Plasma kallikrein (Homo sapiens, UniProt P03952). The data set can be described thus: Inhibition of DXS induced human whole plasma kallikrein using H-D-Pro-Phe-Arg-AFC as substrate preincubated for 5 mins followed by DXS stimulation by fluorometer analysis. Format: cell-free.
T1 sequence (P03952 20-390 limits assumed): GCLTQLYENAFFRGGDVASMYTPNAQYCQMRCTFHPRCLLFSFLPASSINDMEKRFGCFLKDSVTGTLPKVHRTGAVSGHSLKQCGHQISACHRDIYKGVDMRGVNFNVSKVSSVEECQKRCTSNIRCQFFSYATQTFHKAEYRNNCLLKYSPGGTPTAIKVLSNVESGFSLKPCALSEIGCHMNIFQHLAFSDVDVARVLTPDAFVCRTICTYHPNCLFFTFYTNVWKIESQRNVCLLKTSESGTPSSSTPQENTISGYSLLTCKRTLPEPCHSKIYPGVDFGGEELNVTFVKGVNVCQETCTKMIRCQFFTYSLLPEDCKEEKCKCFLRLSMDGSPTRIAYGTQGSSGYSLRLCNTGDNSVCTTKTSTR
T1 sequence (P03952 391-638 limits assumed): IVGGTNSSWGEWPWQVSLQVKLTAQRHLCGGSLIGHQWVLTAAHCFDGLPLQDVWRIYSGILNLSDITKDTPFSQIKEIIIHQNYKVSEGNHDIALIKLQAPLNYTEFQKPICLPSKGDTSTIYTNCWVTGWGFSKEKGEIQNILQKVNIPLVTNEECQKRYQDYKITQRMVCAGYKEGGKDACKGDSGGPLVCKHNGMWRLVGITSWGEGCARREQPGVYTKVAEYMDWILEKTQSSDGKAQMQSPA
The nature of data set [5]: Half life in Sprague-Dawley rat at 10 mg/kg, po and 1 mg/kg, iv measured upto 24 hrs by LC-MS analysis. The class given is ADME, organism-based. The settings on record: in vivo. A digest of the protocol: as §1
The nature of data set [6]: Apparent permeability of the compound across apical side to basolateral side in human Caco-2 cells incubated for 1 hr by LC-MS/MS analysis. To be noted: caco-2, 1 h. For orientation: Passage across Caco-2 layers is used to estimate intestinal permeability.
A short description of data set [7]: Clearance in Sprague-Dawley rat assessed as liver blood flow at 1 mg/kg, iv measured upto 24 hrs by LC-MS analysis. To be noted: in vivo. Format: ADME, organism-based. Summed up: as §1
The target in data set [8] is T2, Cytochrome P450 3A4 (Homo sapiens, UniProt P08684). Description: Inhibition of CYP3A4 in human liver microsomes assessed as reduction in 6beta-hydroxymidazolam metabolite formation using midazolam as substrate incubated for 30 mins in presence of NADPH by LC-MS/MS analysis. Format: ADME, Microsome.
T2 sequence (P08684 whole entry): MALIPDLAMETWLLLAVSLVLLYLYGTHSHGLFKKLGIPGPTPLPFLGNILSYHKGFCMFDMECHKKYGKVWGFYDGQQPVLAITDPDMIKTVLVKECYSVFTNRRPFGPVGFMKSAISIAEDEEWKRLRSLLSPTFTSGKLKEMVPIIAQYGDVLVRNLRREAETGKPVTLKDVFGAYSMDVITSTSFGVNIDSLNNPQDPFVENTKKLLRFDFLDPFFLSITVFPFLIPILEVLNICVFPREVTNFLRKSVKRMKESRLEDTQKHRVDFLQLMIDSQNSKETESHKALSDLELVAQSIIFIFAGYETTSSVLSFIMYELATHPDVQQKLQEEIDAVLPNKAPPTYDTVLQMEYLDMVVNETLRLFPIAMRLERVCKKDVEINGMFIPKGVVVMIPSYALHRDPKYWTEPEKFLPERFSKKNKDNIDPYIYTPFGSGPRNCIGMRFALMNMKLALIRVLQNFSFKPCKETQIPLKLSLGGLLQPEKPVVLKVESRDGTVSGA
Data set [9] can be described thus: Half life in Beagle dog at 1 mg/kg, po and 1 mg/kg, iv measured upto 24 hrs by LC-MS analysis. Format: ADME, organism-based, Canis lupus familiaris. To be noted: in vivo.
Data set [10] is described as follows: Thermodynamic solubility of the compound in FaSSGF at 1 mg/ml at pH 1.6 measured after 4 hrs. The class given is physicochemical. To be noted: buffer, pH 1.6, 4 h. A digest of the protocol: (§2)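 Compound (nominal 1 or 100 mg/mL as free base) added to biorelevant medium preheated to 37 °C: FaSSGF at pH 1.6 or FaSSIF at pH 6.5. Vortexed, then shaken 4 h at 37 °C (~500 rpm). Centrifuged at 15000g for 10 min at 37 °C. Supernatant diluted and quantified against calibration standards. Crystalline material used where stated.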

Data set [11] in a line: Oral bioavailability in Sprague-Dawley rat at 10 mg/kg measured upto 24 hrs by LC-MS analysis. To be noted: in vivo. Format: ADME, organism-based. Summed up: as §1
In data set [12] the target is T2, Cytochrome P450 3A4. Description: Inhibition of CYP3A4 in human liver microsomes assessed as reduction in 6beta-hydroxytestosterone metabolite formation using testosterone as substrate incubated for 30 mins in presence of NADPH by LC-MS/MS analysis. The class given is ADME, Microsome.
A short description of data set [13]: Metabolic stability in human liver microsomes assessed as intrinsic clearance per mg of protein measured upto 60 mins in presence of NADPH regenerating system by LC-MS/MS analysis. Format: ADME, Microsome. To be noted: microsomes, 1 h.
Data set [14] is described as follows: Oral bioavailability in Beagle dog at 1 mg/kg measured upto 24 hrs by LC-MS analysis. The class given is ADME, organism-based, Canis lupus familiaris. To be noted: in vivo.
For data set [15], the target named is T3, Cytochrome P450 1A2 (Homo sapiens, UniProt P05177).
T3 sequence (P05177 whole entry): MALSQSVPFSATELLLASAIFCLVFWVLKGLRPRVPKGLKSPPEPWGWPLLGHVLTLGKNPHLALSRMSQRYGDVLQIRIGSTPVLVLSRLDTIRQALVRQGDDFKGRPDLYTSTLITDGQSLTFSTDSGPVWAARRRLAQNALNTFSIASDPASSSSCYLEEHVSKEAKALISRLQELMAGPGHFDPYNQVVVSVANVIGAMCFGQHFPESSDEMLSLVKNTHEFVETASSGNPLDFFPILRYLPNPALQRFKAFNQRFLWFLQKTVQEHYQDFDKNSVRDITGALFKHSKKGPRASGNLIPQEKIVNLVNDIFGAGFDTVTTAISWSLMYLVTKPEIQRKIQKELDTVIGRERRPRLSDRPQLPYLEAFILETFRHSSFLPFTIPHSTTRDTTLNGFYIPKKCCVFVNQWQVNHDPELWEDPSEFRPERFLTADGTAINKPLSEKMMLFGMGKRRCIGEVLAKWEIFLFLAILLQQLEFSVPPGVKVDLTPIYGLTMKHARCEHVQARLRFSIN
Description: Inhibition of CYP1A2 in human liver microsomes assessed as reduction in acetaminophen metabolite formation incubated for 30 mins in presence of NADPH by LC-MS/MS analysis. The class given is ADME, Microsome.

Data set [16] can be described thus: Clearance in Beagle dog blood at 1 mg/kg, iv measured upto 24 hrs by LC-MS analysis. Format: ADME, organism-based, Canis lupus familiaris. The settings on record: whole blood.
The nature of data set [17]: Clearance in Beagle dog assessed as liver blood flow at 1 mg/kg, iv measured upto 24 hrs by LC-MS analysis. Format: ADME, organism-based, Canis lupus familiaris. The settings on record: in vivo.
Data set [18] is described as follows: Thermodynamic solubility of the compound in FaSSIF at 1 mg/ml at pH 6.5 measured after 4 hrs. Format: physicochemical. To be noted: simulated gi fluid, pH 6.5, 4 h. A digest of the protocol: as §2
Data set [19] deals with Cytochrome P450 2C19 (Homo sapiens, UniProt P33261). The data set can be described thus: Inhibition of CYP2C19 in human liver microsomes assessed as reduction in 4-hydroxymephenytoin metabolite formation incubated for 30 mins in presence of NADPH by LC-MS/MS analysis. Format: ADME, Microsome.
Cytochrome P450 2C19, sequence (P33261 whole entry): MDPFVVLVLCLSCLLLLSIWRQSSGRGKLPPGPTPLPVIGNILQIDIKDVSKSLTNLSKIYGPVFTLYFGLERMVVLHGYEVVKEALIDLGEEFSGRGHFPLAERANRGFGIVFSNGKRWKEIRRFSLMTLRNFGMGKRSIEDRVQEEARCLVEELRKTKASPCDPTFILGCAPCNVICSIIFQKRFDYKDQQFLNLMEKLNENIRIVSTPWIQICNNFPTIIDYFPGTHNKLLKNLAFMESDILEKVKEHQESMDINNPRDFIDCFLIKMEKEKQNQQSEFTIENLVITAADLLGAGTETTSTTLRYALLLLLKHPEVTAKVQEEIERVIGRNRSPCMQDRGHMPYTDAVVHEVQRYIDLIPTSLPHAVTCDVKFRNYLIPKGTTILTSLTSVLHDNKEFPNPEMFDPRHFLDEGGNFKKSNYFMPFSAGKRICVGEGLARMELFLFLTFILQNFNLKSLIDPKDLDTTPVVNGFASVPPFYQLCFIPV
Data set [20] has as its target Cytochrome P450 2D6 (Homo sapiens, UniProt P10635). The data set can be described thus: Inhibition of CYP2D6 in human liver microsomes assessed as reduction in dextrorphan metabolite formation incubated for 30 mins in presence of NADPH by LC-MS/MS analysis. Format: ADME, Microsome.
Data set [21] in a line: Volume of distribution at steady state in Beagle dog at 1 mg/kg, po and 1 mg/kg, iv measured upto 24 hrs by LC-MS analysis. The class given is ADME, organism-based, Canis lupus familiaris. To be noted: in vivo.
Data set [22] in a line: Kinetic solubility of the compound in 0.1N HCl.
Data set [23] concerns the target T1, Plasma kallikrein. The data set can be described thus: Inhibition of human plasma kallikrein using H-D-Pro-Phe-Arg-AFC as flurogenic substrate preincubated for 5 mins followed by substrate addition by fluorometer analysis. The class given is cell-free.
A short description of data set [24]: Thermodynamic solubility of the compound in FaSSIF at 1 mg/ml at pH 6.5 using crystalline form of sample measured after 4 hrs. Format: physicochemical. The settings on record: simulated gi fluid, pH 6.5, 4 h. Summed up: as §2
Data set [25] addresses Cytochrome P450 2C8 (Homo sapiens, UniProt P10632). The data set can be described thus: Inhibition of CYP2C8 in human liver microsomes assessed as reduction in 6 alpha-hydroxypaclitaxel metabolite formation incubated for 30 mins in presence of NADPH by LC-MS/MS analysis. The class given is ADME, Microsome.
Data set [26] addresses Cytochrome P450 2B6 (Homo sapiens, UniProt P20813). Description: Inhibition of CYP2B6 in human liver microsomes assessed as reduction in hydroxybupropion metabolite formation incubated for 30 mins in presence of NADPH by LC-MS/MS analysis. The class given is ADME, Microsome.
Data set [27] in a line: Thermodynamic solubility of the compound in FaSSGF at 1 mg/ml at pH 1.6 using crystalline form of sample measured after 4 hrs. The class given is physicochemical. The settings on record: pH 1.6, 4 h. Summed up:
as §2

Data set [28] is described as follows: Kinetic solubility of the compound in aqueous assay buffer at pH 7.7.

Voltage-gated inwardly rectifying potassium channel KCNH2, sequence (Q12809 whole entry): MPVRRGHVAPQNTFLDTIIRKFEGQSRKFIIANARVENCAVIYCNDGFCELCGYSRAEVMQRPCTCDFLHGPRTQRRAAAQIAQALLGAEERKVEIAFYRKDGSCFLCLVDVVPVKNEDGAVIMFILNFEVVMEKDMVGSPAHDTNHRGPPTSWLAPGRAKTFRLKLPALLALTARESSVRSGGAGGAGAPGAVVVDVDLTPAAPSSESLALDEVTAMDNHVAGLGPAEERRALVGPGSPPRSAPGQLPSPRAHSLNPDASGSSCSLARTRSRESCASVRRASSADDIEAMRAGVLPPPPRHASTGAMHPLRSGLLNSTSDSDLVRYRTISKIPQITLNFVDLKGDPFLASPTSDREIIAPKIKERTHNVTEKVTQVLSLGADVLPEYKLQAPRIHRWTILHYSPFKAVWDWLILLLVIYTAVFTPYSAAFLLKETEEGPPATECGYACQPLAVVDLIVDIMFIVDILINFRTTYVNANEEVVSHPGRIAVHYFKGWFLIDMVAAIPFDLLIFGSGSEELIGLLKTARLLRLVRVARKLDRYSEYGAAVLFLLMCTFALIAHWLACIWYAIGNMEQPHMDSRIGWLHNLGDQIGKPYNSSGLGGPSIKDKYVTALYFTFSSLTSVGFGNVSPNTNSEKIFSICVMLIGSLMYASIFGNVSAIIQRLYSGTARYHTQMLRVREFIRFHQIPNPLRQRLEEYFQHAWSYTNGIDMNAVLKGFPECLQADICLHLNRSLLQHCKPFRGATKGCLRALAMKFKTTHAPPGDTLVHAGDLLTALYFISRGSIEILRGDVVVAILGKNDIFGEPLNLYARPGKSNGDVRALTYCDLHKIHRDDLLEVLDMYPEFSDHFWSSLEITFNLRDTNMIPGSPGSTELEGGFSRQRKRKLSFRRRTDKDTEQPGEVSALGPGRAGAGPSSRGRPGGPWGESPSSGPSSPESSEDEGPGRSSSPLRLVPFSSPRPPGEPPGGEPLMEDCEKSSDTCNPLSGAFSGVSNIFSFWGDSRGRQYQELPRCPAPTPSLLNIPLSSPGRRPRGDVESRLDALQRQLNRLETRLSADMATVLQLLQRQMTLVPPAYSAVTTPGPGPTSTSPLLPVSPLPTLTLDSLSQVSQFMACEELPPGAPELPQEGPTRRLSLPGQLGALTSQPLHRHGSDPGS
Cytochrome P450 2D6, sequence (P10635 whole entry): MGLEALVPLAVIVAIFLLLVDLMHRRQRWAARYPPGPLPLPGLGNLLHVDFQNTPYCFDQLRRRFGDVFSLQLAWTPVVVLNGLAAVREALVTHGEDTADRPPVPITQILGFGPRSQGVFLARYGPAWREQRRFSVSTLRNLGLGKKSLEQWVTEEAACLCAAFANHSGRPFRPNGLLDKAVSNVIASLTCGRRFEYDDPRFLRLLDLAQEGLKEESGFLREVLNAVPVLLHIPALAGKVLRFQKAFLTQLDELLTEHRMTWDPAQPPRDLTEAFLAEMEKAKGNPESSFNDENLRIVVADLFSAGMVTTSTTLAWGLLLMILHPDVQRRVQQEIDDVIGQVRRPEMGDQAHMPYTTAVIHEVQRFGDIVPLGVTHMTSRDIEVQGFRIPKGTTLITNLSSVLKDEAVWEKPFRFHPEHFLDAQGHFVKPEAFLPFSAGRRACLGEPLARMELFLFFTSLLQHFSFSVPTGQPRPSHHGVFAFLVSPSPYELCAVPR
Cytochrome P450 2C8, sequence (P10632 whole entry): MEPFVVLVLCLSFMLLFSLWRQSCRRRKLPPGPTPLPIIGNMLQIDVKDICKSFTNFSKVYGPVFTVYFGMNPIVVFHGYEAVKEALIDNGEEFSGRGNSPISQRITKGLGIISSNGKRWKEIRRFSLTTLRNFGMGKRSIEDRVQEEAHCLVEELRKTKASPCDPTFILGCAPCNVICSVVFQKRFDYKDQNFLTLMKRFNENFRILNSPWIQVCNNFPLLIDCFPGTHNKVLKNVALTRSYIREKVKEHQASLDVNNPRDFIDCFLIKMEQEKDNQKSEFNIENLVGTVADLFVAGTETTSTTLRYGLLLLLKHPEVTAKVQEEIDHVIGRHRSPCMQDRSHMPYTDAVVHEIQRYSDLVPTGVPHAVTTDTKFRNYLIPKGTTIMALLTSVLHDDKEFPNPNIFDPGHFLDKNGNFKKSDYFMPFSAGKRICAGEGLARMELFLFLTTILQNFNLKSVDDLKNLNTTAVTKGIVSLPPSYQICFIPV
Cytochrome P450 2B6, sequence (P20813 whole entry): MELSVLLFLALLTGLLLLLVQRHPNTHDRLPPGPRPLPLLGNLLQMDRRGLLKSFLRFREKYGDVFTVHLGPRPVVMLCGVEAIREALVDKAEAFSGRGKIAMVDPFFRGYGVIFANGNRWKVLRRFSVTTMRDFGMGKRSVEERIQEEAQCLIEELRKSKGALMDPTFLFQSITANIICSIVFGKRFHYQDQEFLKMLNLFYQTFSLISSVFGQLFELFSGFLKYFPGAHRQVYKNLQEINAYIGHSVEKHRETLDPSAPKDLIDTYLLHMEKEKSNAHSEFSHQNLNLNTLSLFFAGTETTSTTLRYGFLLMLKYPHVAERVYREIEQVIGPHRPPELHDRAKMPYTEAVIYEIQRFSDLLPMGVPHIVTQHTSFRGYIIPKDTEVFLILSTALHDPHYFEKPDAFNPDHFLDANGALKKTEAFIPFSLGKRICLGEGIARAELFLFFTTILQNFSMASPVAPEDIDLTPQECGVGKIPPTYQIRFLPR

Turning to `COc1ccnc(CNC(=O)c2cn(Cc3ccc(Cn4ccccc4=O)cc3)nc2C(F)(F)F)c1F`, the clearance was found to be 11.1 mL/min/kg in data set [1] and 15.9 mL/min/kg in data set [16]. The IC50 in data set [2] is > 25 µM; in data set [3], > 33 µM; in data set [4], 76 nM; in data set [8], > 25 µM; in data set [12] it was > 25 µM; in data set [15], > 25 µM. In addition, the IC50 in [19] and in [20] was > 25 µM in each case. Also, the t1/2 in data set [5] was 66 min; in data set [9], 54 min. Further, the Papp in data set [6] is on record as 17 10^-6 cm/s. Further, the results for the LBF in [7] and in [17] were 14% and 48%, respectively. In addition, the results for the Therm_solubility in [10] and in [18] were 0.69 mg/mL and 0.02 mg/mL, respectively. The F came to 97% in [11] and 32% in [14]. Also, in data set [13], the microsomal intrinsic clearance is 49 µL/min. In data set [21], this compound had a Vdss of 0.63 L/kg.
Take `COCc1nn(Cc2ccc(Cn3ccccc3=O)cc2)cc1C(=O)NCc1c(F)ccc(OC)c1F`: the clearance was determined as 23.7 mL/min/kg in data set [1] and 24.5 mL/min/kg in data set [16]. Further, the half-inhibitory concentration (IC50) in data set [2] is 13 µM; in data set [3], > 33 µM; in [4], 500 nM; in [8], 19 µM; in [23], 6 nM; in data set [25], 14 µM. The IC50 was 11 µM in data set [12]; > 25 µM in [26]; > 25 µM in [15]; > 25 µM in data set [19]; > 25 µM in data set [20]. The kinetic solubility in data set [22] and in [28] was > 120 µg/mL each time. The t1/2 in data set [5] worked out at 42 min. For the same compound, in [6], the Papp is listed as 18 10^-6 cm/s. Further, the values for the LBF in [7] and in data set [17] were 30% and 74%, respectively. In addition, the Therm_solubility in [24] and in data set [27] was 9 µg/mL each time. Further, the values for the F in data set [11] and in data set [14] were 64% and 16%, respectively. The microsomal intrinsic clearance in data set [13] stood at 92 µL/min. Moreover, the Vdss in [21] was determined as 0.36 L/kg.

As a reminder, the clearance is the rate of elimination divided by the concentration. A word on the IC50: it is the point on the concentration scale where inhibition reaches its midpoint. One may read the solubility (kinetic) as the concentration staying in solution when a stock, usually in DMSO, is diluted into the medium.
